Measurements: ChEMBL document CHEMBL4414663, “Pyrazole-4-Carboxamide (YW2065): A Therapeutic Candidate for Colorectal Cancer via Dual Activities of Wnt/β-Catenin Signaling Inhibition and AMP-Activated Protein Kinase (AMPK) Activation” (J Med Chem, 2019)
The source made the active and inactive calls. The rule behind the calls is not given here.

Key:
SW480 = assay: Growth inhibition of human SW480 cells at 50 uM by Cell-titer-fluor reagent based assay relative to control; type: functional; conditions: read-out: GI
HEK293 = assay: Induction of Axin-1 protein expression in recombinant human Wnt-3a-induced Wnt-HEK293 cells at 1 uM by Western blot analysis; type: functional, cell-based
SW-620 [1] = assay: Induction of Axin-1 protein expression in human SW620 cells by Western blot analysis; type: functional, cell-based
Summary of the method: (§1)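 SW620 cells in RPMI 1640 with 10% FBS, treated over a concentration range. Lysed in RIPA with protease inhibitors, 20 µL of 2 mg/mL protein run on 7.5% SDS-PAGE, transferred to nitrocellulose, blocked in 5% BSA. Rabbit primaries (Axin-1, ACC, pACC, AMPK, pAMPK at 1:1,000; β-actin 1:2,000) overnight at 4 °C, HRP secondary 1:8000 for 2 h, ECL.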

Homo sapiens [2] = species on record: Homo sapiens; assay: Inhibition of Wnt/beta-Catenin signaling in human SW620 cells assessed as reduction in beta-catenin protein level at 1 to 30 uM by Western blot analysis; type: cell-based
Summary of the method: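 SW620 cells treated with a dose range of compound and lysed in RIPA buffer with protease inhibitor. Protein at 2 mg/mL, denatured at 98 °C for 5 min, run on 7.5% SDS-PAGE and transferred to nitrocellulose. Blocked in 5% BSA; rabbit anti-β-catenin (1:2,000) overnight at 4 °C with β-actin as loading control. HRP secondary (1:8000), 2 h; ECL detection.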

Homo sapiens [3] = species on record: Homo sapiens; assay: Inhibition of Wnt/beta-Catenin signaling in human SW620 cells assessed as reduction in S100A4 mRNA expression at 10 uM incubated for 24 hrs by real-time PCR analysis; type: cell-based
Summary of the method: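 SW620 cells (RPMI 1640, 10% FBS) in 6-well plates, incubated 24 h, then treated with compound at several concentrations, three replicates each, for 24 h. Total RNA isolated with Trizol/phenol-chloroform; 2 µg reverse transcribed; Wnt target gene mRNA quantified by PCR.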

[4] = target: AMP-activated protein kinase, AMPK (Homo sapiens) (UniProt P54646+O43741+P54619+Q9UGJ0+Q9Y478+Q13131+Q9UGI9); assay: Activation of AMPK in human SW620 cells assessed as increase in AMPK phosphorylation incubated for 24 hrs by Western blot analysis; type: cell-based; summary of the method: as §1
SW-620 [5] = assay: Induction of apoptosis in human SW620 cells incubated for 48 hrs by AAD-7 and FITC-annexin-V staining based flow cytometry; type: functional, cell-based
Summary of the method: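 Cells treated with a range of concentrations or DMSO for 48 h. Stained with FITC annexin V/7-AAD and analysed by flow cytometry.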

SW-620 [6] = assay: Induction of apoptosis in human SW620 cells assessed as viable cells level at 1 uM incubated for 48 hrs by AAD-7 and FITC-annexin-V staining based flow cytometry (reference value: 73.8%); type: functional
SW-620 [7] = assay: Induction of apoptosis in human SW620 cells assessed as late apoptotic cells level at 1 uM incubated for 48 hrs by AAD-7 and FITC-annexin-V staining based flow cytometry (reference value: 7.6%); type: functional
SW-620 [8] = assay: Induction of apoptosis in human SW620 cells assessed as viable cells level at 3 uM incubated for 48 hrs by AAD-7 and FITC-annexin-V staining based flow cytometry (reference value: 73.8%); type: functional
SW-620 [9] = assay: Induction of apoptosis in human SW620 cells assessed as viable cells level at 10 uM incubated for 48 hrs by AAD-7 and FITC-annexin-V staining based flow cytometry (reference value: 73.8%); type: functional
SW-620 [10] = assay: Induction of apoptosis in human SW620 cells assessed as late apoptotic cells level at 10 uM incubated for 48 hrs by AAD-7 and FITC-annexin-V staining based flow cytometry (reference value: 7.6%); type: functional
[11] = target: Glycogen synthase kinase-3 alpha (Homo sapiens) (UniProt P49840); assay: Inhibition of GSK3A (unknown origin) at 1000 nM relative to control
Chain of Glycogen synthase kinase-3 alpha (Homo sapiens) (P49840 2-483 limits assumed): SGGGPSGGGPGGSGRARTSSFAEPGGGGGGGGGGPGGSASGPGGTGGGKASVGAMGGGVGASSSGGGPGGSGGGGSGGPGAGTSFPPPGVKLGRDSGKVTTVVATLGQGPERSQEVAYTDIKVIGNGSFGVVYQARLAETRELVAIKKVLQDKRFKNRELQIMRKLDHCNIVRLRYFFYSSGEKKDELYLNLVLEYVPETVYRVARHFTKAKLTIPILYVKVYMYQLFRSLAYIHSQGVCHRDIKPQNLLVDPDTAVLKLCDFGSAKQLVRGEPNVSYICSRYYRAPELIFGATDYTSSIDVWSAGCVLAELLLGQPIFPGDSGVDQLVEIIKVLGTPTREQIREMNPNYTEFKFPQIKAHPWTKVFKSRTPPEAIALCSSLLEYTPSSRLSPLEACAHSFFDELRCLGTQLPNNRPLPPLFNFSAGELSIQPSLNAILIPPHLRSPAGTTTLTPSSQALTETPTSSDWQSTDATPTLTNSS
Summary of the method: (§2)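 Single-concentration screen at 1000 nM against a 273-kinase panel, reported as percent inhibition.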

[12] = target: MAP kinase-activated protein kinase 3 (Homo sapiens) (UniProt Q16644); assay: Inhibition of MAPKAPK3 (unknown origin) at 1000 nM relative to control; summary of the method: as §2
Chain of MAP kinase-activated protein kinase 3 (Homo sapiens) (Q16644 whole entry, looked up): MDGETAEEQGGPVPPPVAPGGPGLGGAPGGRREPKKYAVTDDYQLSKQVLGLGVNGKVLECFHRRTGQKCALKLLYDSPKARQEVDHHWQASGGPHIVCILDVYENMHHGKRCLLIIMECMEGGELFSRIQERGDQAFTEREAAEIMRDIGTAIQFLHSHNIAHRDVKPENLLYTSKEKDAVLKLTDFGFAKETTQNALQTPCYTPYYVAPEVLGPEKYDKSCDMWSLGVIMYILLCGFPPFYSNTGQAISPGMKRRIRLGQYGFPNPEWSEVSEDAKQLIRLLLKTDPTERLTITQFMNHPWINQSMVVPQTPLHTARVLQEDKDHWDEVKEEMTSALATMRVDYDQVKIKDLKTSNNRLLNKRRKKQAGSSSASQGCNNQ

[13] = target: Maternal embryonic leucine zipper kinase (Homo sapiens) (UniProt Q14680); assay: Inhibition of MELK (unknown origin) at 1000 nM relative to control; summary of the method: as §2
Chain of Maternal embryonic leucine zipper kinase (Homo sapiens) (Q14680 whole entry, looked up): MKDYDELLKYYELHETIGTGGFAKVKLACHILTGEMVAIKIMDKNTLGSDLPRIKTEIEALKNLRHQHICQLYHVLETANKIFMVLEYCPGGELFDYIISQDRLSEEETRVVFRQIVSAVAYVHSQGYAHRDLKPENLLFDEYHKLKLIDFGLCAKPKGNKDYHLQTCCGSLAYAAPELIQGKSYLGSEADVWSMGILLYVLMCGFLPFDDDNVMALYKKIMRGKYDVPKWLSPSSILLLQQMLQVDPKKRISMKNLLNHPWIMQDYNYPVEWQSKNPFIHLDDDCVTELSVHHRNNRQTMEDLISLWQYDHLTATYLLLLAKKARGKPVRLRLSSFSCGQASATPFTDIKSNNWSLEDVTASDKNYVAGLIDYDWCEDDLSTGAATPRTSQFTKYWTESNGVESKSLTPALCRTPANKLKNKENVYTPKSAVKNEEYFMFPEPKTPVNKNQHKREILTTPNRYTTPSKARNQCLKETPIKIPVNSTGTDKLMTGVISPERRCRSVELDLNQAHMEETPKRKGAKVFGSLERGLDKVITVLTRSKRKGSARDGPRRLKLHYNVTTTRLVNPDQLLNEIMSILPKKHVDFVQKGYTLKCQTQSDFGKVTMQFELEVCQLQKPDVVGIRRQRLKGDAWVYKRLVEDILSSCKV

[14] = target: High affinity nerve growth factor receptor (Homo sapiens) (UniProt P04629); assay: Inhibition of NTRK1 (unknown origin) at 1000 nM relative to control; summary of the method: as §2
Chain of High affinity nerve growth factor receptor (Homo sapiens) (P04629 33-796 limits assumed): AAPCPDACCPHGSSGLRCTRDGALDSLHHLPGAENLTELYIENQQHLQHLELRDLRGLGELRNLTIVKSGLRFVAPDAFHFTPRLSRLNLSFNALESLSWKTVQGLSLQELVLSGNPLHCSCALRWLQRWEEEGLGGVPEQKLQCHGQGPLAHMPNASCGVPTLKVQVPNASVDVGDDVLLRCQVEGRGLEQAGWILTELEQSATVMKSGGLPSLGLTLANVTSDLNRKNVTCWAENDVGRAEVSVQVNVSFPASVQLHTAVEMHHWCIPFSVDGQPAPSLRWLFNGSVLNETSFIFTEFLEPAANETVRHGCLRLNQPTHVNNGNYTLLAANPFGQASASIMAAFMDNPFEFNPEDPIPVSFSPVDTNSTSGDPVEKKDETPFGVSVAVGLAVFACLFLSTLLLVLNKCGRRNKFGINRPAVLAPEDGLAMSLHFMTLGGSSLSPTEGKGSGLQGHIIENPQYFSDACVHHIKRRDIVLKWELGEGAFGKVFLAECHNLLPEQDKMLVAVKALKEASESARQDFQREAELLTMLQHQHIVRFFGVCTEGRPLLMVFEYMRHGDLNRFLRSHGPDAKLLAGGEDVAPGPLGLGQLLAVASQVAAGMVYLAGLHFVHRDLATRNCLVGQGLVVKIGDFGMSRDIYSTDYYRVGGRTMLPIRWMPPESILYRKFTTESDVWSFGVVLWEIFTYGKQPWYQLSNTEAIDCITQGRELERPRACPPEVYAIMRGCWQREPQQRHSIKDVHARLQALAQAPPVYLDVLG

[15] = AUC (0 to infinity) in C57BL/6J mouse at 5 mg/kg, iv by UPLC-MS analysis; type: ADME, organism-based; design: dose 5 mg/kg, route intravenous, time infinity; conditions: in vivo
Summary of the method: (§3)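 Male C57BL/6J mice, 2-3 months, 23-26 g. Single 5 mg/kg dose in 5% Kolliphor in saline, given iv (n=3) or by oral gavage (n=5). Tail-vein blood taken at 0.25, 0.5, 1, 4, 8 and 12 h and spun to plasma. Plasma analysed by LC-MS/MS on a triple quadrupole with a C18 column. Parameters from non-compartmental analysis.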

[16] = Cmax in C57BL/6J mouse at 5 mg/kg, po by UPLC-MS analysis; type: ADME, organism-based; design: dose 5 mg/kg, route oral; conditions: in vivo; summary of the method: as §3
[17] = Oral bioavailability in C57BL/6J mouse at 5 mg/kg by UPLC-MS analysis; type: ADME, organism-based; conditions: in vivo
Summary of the method: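 Male C57BL/6J mice, 2–3 months old, 23–26 g. Single 5 mg/kg dose in 5% Kolliphor in saline, IV (n = 3) or oral gavage (n = 5). Tail-vein blood taken at 0.25, 0.5, 1, 4, 8 and 12 h and centrifuged to plasma. Analysed by LC-MS/MS (QTRAP 4000, C18 column); parameters from non-compartmental analysis.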

SW-620 [18] = assay: Antitumor activity against human SW620 cells xenografted in nude mouse assessed as reduction in tumor weight at 10 mg/kg, ip QD for 32 consecutive days; type: functional, organism-based
Summary of the method: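 Six-week-old nude mice injected subcutaneously with 2×10^6 SW620 cells. Randomised at mean tumor volume 100–200 mm³ (n=6/group). Given 10 or 50 mg/kg ip daily for 32 consecutive days; vehicle 10% DMSO, 10% Kolliphor, 80% saline. Tumor volume measured every other day. Tumors weighed after euthanasia at day 32. t test against vehicle.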

[19] = Toxicity in C57BL/6 mouse assessed as effect on BUN level at 100 mg/kg/day, ip for 21 days; type: organism-based; conditions: in vivo, 504 h
[20] = Toxicity in C57BL/6 mouse assessed as effect on total protein level at 100 mg/kg/day, ip for 21 days; type: organism-based; conditions: in vivo, 504 h
Mus musculus = assay: Inhibition of Wnt/beta-Catenin signaling in nude mouse xenografted with human SW620 cells assessed as reduction in S100A4 mRNA expression at 50 mg/kg, ip QD for 32 consecutive days by RT-PCR analysis; type: organism-based; conditions: in vivo
Summary of the method: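 Six-week-old nude mice implanted subcutaneously in the right flank with 2×10^6 SW620 cells. Randomized at mean tumor volume 100–200 mm³, n = 6/group. Dosed IP once daily for 32 days at 10 or 50 mg/kg, or vehicle (10% DMSO, 10% Kolliphor, 80% saline). Tumors collected at day 32; Axin-2, MMP-7 and S100A4 expression measured by RT-PCR.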

With `Cc1c(C(=O)Nc2ccc3ccccc3n2)cnn1-c1ccccc1Br` the inhibition of growth at 50 µM (SW480) was > 50%, the Activity (HEK293) was “Active” and the Activity (SW-620 [1]) was “Dose-dependent effect”. For the same molecule, the inhibition (Homo sapiens [2]) was “Active”, the inhibition (Homo sapiens [3]) was “Active” and the Activity [4] was “Dose-dependent effect”. The Activity (SW-620 [5]) was “Dose-dependent effect”, the Activity (SW-620 [6]) was 67.1% and the Activity (SW-620 [7]) was 9.43%. For the same molecule, the Activity (SW-620 [8]) was 45%, the Activity (SW-620 [9]) was 22.1% and the Activity (SW-620 [10]) was 20%. The inhibition [11] was “Active”, the inhibition [12] was “Active” and the inhibition [13] was “Active”. For the same molecule, the inhibition [14] was “Active”, the AUC(0-inf) [15] was 57500 ng·h/mL and the Cmax [16] was 5200 ng/mL. For the same molecule, the bioavailability [17] was 22.9%, the Activity (SW-620 [18]) was “Active” and the Activity [19] was “Non-Toxic”. The Activity [20] was “Non-Toxic” and the “inhibition (INH)” value (Mus musculus) was “Active”.
